≈ marks a conversion by molar mass, not a printed value.
Assays:
[1] = tested on: Escherichia coli; assay: Antibacterial activity against Escherichia coli UB1005 measured after 24 hrs; assay type: functional; details: UB1005, 24 h
Outline: (§1)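 Broth microdilution adapted from NCCLS. Mid-log bacteria were diluted in MHB to a final (0.5–1) × 10^5 CFU mL−1. Peptides were serially diluted in 0.2% BSA and mixed with an equal volume of cells. After 24 h at 37 °C, MIC was read at A492 as the lowest concentration inhibiting 95% of growth. At least three independent experiments, each with three technical replicates.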

[2] = tested on: Salmonella typhimurium; assay: Antibacterial activity against Salmonella typhimurium ATCC 14028 measured after 24 hrs; assay type: functional, Salmonella enterica subsp. enterica serovar Typhimurium; details: Salmonella enterica, ATCC 14028, 24 h; outline: as §1
[3] = Antibacterial activity against Salmonella pullorum ATCC 7913 measured after 24 hrs; assay type: functional, Salmonella enterica subsp. enterica serovar Pullorum; details: Salmonella enterica, ATCC 7913, 24 h; outline: as §1
[4] = tested on: Escherichia coli; assay: Antibacterial activity against Escherichia coli K88 measured after 24 hrs; assay type: functional; details: K88, 24 h; outline: as §1
[5] = tested on: Salmonella typhimurium; assay: Antibacterial activity against Salmonella typhimurium C7731 measured after 24 hrs; assay type: functional, Salmonella enterica subsp. enterica serovar Typhimurium; details: Salmonella enterica, C7731, 24 h; outline: as §1
[6] = tested on: Staphylococcus aureus; assay: Antibacterial activity against Staphylococcus aureus ATCC 29213 measured after 24 hrs; assay type: functional; details: ATCC 29213, 24 h
Outline: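 Broth microdilution modified from NCCLS. Mid-log bacteria at (0.5–1) × 10^5 CFU mL−1 in MHB, mixed with peptides serially diluted in 0.2% BSA. Incubated 24 h at 37 °C, read at A492. MIC taken as lowest concentration giving 95% growth inhibition. At least three independent experiments, each with three technical replicates.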

[7] = tested on: Candida albicans; assay: Antifungal activity against Candida albicans cgmcc2.2086 measured after 48 hrs by broth microdilution method; assay type: functional; details: cgmcc2.2086, 48 h
Outline: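 Modified CLSI M27-A2 microdilution. Yeast colonies were diluted in MOPS-buffered RPMI 1640 to a final (0.5–1) × 10^3 CFU mL−1 and mixed with an equal volume of peptide serially diluted in 0.2% BSA. After 48 h at 28 °C, MIC was read at A492 as the lowest concentration inhibiting 95% of growth. At least three independent experiments, each with three technical replicates.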

[8] = Bactericidal activity against Salmonella pullorum ATCC 7913 incubated for 24 hrs followed by replating on agar plate and measured after overnight incubation; assay type: functional, Salmonella enterica subsp. enterica serovar Pullorum; details: Salmonella enterica, ATCC 7913, 24 h; read-out: MBC>99.9
Outline: (§2)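 Mid-log bacteria diluted in MHB to (0.5–1) × 10^5 CFU/mL and mixed 1:1 with peptide serially diluted in 0.2% BSA. After 24 h at 37 °C, 50 μL of each mixture was plated on agar and incubated overnight. MBC taken as the lowest concentration killing >99.9% of cells. At least three independent experiments, each with three technical replicates.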

[9] = tested on: Pseudomonas aeruginosa; assay: Bactericidal activity against Pseudomonas aeruginosa ATCC 27853 incubated for 24 hrs followed by replating on agar plate and measured after overnight incubation; assay type: functional; details: ATCC 27853, 24 h, read-out: MBC>99.9; outline: as §2
[10] = tested on: Escherichia coli; assay: Bactericidal activity against Escherichia coli K88 incubated for 24 hrs followed by replating on agar plate and measured after overnight incubation; assay type: functional; details: K88, 24 h, read-out: MBC>99.9; outline: as §2
[11] = tested on: Escherichia coli; assay: Bactericidal activity against Escherichia coli 078 incubated for 24 hrs followed by replating on agar plate and measured after overnight incubation; assay type: functional; details: Escherichia coli, 078, 24 h; read-out: MBC>99.9
Outline: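 After the 24 h, 37 °C MHB microdilution (0.5–1 × 10^5 CFU mL−1 inoculum, peptides diluted in 0.2% BSA), 50 μL from each well was plated on agar and incubated overnight. MBC was taken as the lowest concentration killing >99.9% of cells. Three or more independent experiments, each with triplicate technical replicates.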

[12] = tested on: Staphylococcus aureus; assay: Bactericidal activity against methicillin-resistant Staphylococcus aureus ATCC 43300 incubated for 24 hrs followed by replating on agar plate and measured after overnight incubation; assay type: functional; details: ATCC 43300, 24 h, read-out: MBC>99.9
Outline: (§3)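 After the 24 h, 37 °C MHB microdilution MIC assay, 50 μL from each well was plated on agar and incubated overnight. MBC taken as lowest peptide concentration killing >99.9% of cells. At least three independent experiments, each with three technical replicates.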

[13] = tested on: Staphylococcus aureus; assay: Bactericidal activity against Staphylococcus aureus ATCC 25923 incubated for 24 hrs followed by replating on agar plate and measured after overnight incubation; assay type: functional; details: ATCC 25923, 24 h, read-out: MBC>99.9; outline: as §3
[14] = tested on: Candida tropicalis; assay: Fungicidal activity against Candida tropicalis cgmcc2.1975 incubated for 48 hrs followed by replating on YM agar plate and measured after 48 hrs; assay type: functional
Outline: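 Yeast diluted in MOPS-buffered RPMI 1640 to (0.5–1) × 10^3 CFU/mL (CLSI M27-A2, modified) and mixed 1:1 with peptide serially diluted in 0.2% BSA. After 48 h at 28 °C, 50 μL per well was plated on YM agar and incubated 48 h at 28 °C. MFC taken as the lowest concentration killing ≥99.9% of cells. Three or more independent experiments, triplicate wells.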

[15] = tested on: Escherichia coli; assay: Antibacterial activity against Escherichia coli ATCC 25922 measured after 18 to 24 hrs in presence of MgCl2; assay type: functional
[16] = tested on: Escherichia coli; assay: Antibacterial activity against Escherichia coli ATCC 25922 measured after 18 to 24 hrs in presence of NH4Cl; assay type: functional
[17] = tested on: Staphylococcus aureus; assay: Antibacterial activity against Staphylococcus aureus ATCC 29213 measured after 18 to 24 hrs in presence of MgCl2; assay type: functional
[18] = tested on: Staphylococcus aureus; assay: Antibacterial activity against Staphylococcus aureus ATCC 29213 measured after 18 to 24 hrs in presence of NH4Cl; assay type: functional
Outline: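 MIC broth microdilution (MHB, 0.2% BSA peptide diluent, A492, 95% inhibition) run in the presence of physiological salts at final concentrations of 6 μM NH4Cl or 8 μM ZnCl2. Three independent assays, each with three technical replicates.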

[19] = tested on: Candida albicans; assay: Antifungal activity against Candida albicans cgmcc2.2086 measured after 48 hrs in presence of FeCl by broth microdilution method; assay type: functional; details: cgmcc2.2086, 48 h
[20] = tested on: Candida albicans; assay: Antifungal activity against Candida albicans cgmcc2.2086 measured after 48 hrs in presence of NH4Cl by broth microdilution method; assay type: functional; details: cgmcc2.2086, 48 h
[21] = Therapeutic index, ratio of MHC10 for hemolytic activity in human RBC to MIC95 against Staphylococcus aureus ATCC 29213; assay type: toxicity; details: human red blood cells (erythrocytes), read-out: TI
Outline: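 Therapeutic index = MHC divided by MIC. MHC is the lowest concentration giving >10% lysis of human RBC (1 h, 37 °C, 1-128 µM, A576). MIC is 95% growth inhibition by broth microdilution: bacteria in MHB 24 h at 37 °C; Candida in MOPS-buffered RPMI 1640 at (0.5–1) × 10^3 CFU mL−1, 48 h at 28 °C.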

[22] = Conformational stability in pH 7.4 sodium phosphate buffer assessed as absorption spectra at minimum dichroic band at 35 uM by CD spectra analysis; assay type: physicochemical; details: pH 7.4, 35 µM
Outline: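 CD spectra from 190 to 250 nm of peptide at 35 μM in 10 mM PBS, 30 mM SDS micelles or 50% TFE, recorded in a 1.0-mm quartz cell. Ellipticity was converted to mean residue ellipticity. Three independent scans, each averaged over more than 3 runs.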

Compound: H-AARIILRGRFR-NH2
- MIC95 [1]: 4 µM
- MIC95 [2]: 4 µM
- MIC95 [3]: 4 µM
- MIC95 [4]: 2 µM
- MIC95 [5]: 8 µM
- MIC95 [6]: 8 µM
- MIC95 [7]: 128 µM
- MBC [8]: 8 µM
- MBC [9]: 32 µM
- MBC [10]: 4 µM
- MBC [11]: 8 µM
- MBC [12]: 8 µM
- MBC [13]: 32 µM
- MFC<=99.9 [14]: 32 µM
- MIC95 [15]: 16 µM
- MIC95 [16]: 8 µM
- MIC95 [17]: 16 µM
- MIC95 [18]: 16 µM
- MIC95 [19]: 128 µM
- MIC95 [20]: > 128 µM
- selectivity ratio [21]: 26.9
- Wavelength of minimum CD band [22]: 200 nm

Compound: H-AARRILRWIFR-NH2
- MIC95 [1]: 4 µM
- MIC95 [2]: 4 µM
- MIC95 [3]: 4 µM
- MIC95 [4]: 4 µM
- MIC95 [5]: 4 µM
- MIC95 [6]: 4 µM
- MIC95 [7]: 8 µM
- MBC [8]: 8 µM
- MBC [9]: 16 µM
- MBC [10]: 8 µM
- MBC [11]: 4 µM
- MBC [12]: 8 µM
- MBC [13]: 8 µM
- MFC<=99.9 [14]: 4 µM
- MIC95 [15]: 8 µM
- MIC95 [16]: 4 µM
- MIC95 [17]: 8 µM
- MIC95 [18]: 8 µM
- MIC95 [19]: 8 µM
- MIC95 [20]: 8 µM
- selectivity ratio [21]: 45.2
- Wavelength of minimum CD band [22]: 200 nm

Compound: H-AARIILRARFR-NH2
- MIC95 [1]: 2 µM
- MIC95 [2]: 4 µM
- MIC95 [3]: 4 µM
- MIC95 [4]: 2 µM
- MIC95 [5]: 4 µM
- MIC95 [6]: 4 µM
- MIC95 [7]: 16 µM
- MBC [8]: 8 µM
- MBC [9]: 32 µM
- MBC [10]: 4 µM
- MBC [11]: 4 µM
- MBC [12]: 4 µM
- MBC [13]: 8 µM
- MFC<=99.9 [14]: 4 µM
- MIC95 [15]: 16 µM
- MIC95 [16]: 2 µM
- MIC95 [17]: 8 µM
- MIC95 [18]: 4 µM
- MIC95 [19]: 16 µM
- MIC95 [20]: 16 µM
- selectivity ratio [21]: 90.5
- Wavelength of minimum CD band [22]: 200 nm

Compound: H-AARIILRYRFR-NH2
- MIC95 [1]: 4 µM
- MIC95 [2]: 8 µM
- MIC95 [3]: 4 µM
- MIC95 [4]: 4 µM
- MIC95 [5]: 4 µM
- MIC95 [6]: 4 µM
- MIC95 [7]: 32 µM
- MBC [8]: 8 µM
- MBC [9]: 64 µM
- MBC [10]: 8 µM
- MBC [11]: 4 µM
- MBC [12]: 8 µM
- MBC [13]: 16 µM
- MFC<=99.9 [14]: 32 µM
- MIC95 [15]: 64 µM
- MIC95 [16]: 8 µM
- MIC95 [17]: 8 µM
- MIC95 [18]: 4 µM
- MIC95 [19]: 64 µM
- MIC95 [20]: 64 µM
- selectivity ratio [21]: 64
- Wavelength of minimum CD band [22]: 200 nm

Compound: CC[C@H](C)[C@H](NC(=O)CN)C(=O)NCC(=O)N[C@@H](C)C(=O)N[C@H](C(=O)N[C@@H](CC(C)C)C(=O)N[C@@H](CCCCN)C(=O)N[C@H](C(=O)N[C@@H](CC(C)C)C(=O)N[C@H](C(=O)N[C@H](C(=O)NCC(=O)N[C@@H](CC(C)C)C(=O)N1CCC[C@H]1C(=O)N[C@@H](C)C(=O)N[C@@H](CC(C)C)C(=O)N[C@H](C(=O)N[C@@H](CO)C(=O)N[C@@H](Cc1c[nH]c2ccccc12)C(=O)N[C@H](C(=O)N[C@@H](CCCCN)C(=O)N[C@@H](CCCNC(=N)N)C(=O)N[C@@H](CCCCN)C(=O)N[C@@H](CCCNC(=N)N)C(=O)N[C@@H](CCC(N)=O)C(=O)N[C@@H](CCC(N)=O)C(N)=O)[C@@H](C)CC)[C@@H](C)CC)[C@@H](C)O)[C@@H](C)O)C(C)C)C(C)C [MELITTIN]
- MIC95 [1]: 2 µM (≈ 5.69 µg/mL)
- MIC95 [2]: 2 µM (≈ 5.69 µg/mL)
- MIC95 [3]: 2 µM (≈ 5.69 µg/mL)
- MIC95 [4]: 1 µM (≈ 2.85 µg/mL)
- MIC95 [5]: 2 µM (≈ 5.69 µg/mL)
- MIC95 [6]: 4 µM (≈ 11.4 µg/mL)
- MIC95 [7]: 4 µM (≈ 11.4 µg/mL)
- MBC [8]: 2 µM (≈ 5.69 µg/mL)
- MBC [9]: 4 µM (≈ 11.4 µg/mL)
- MBC [10]: 2 µM (≈ 5.69 µg/mL)
- MBC [11]: 2 µM (≈ 5.69 µg/mL)
- MBC [12]: 4 µM (≈ 11.4 µg/mL)
- MBC [13]: 8 µM (≈ 22.8 µg/mL)
- MFC<=99.9 [14]: 4 µM (≈ 11.4 µg/mL)
- MIC95 [15]: 4 µM
- MIC95 [16]: 2 µM
- MIC95 [17]: 4 µM
- MIC95 [18]: 4 µM
- MIC95 [19]: 4 µM
- MIC95 [20]: 4 µM
- selectivity ratio [21]: 0.35
